# Bioassay records as filed in PubChem BioAssay.
# Only some compounds are listed: those with a hit (about 1.2% of all), similar ones and a draw of the others.
# CAL PDZ FP-1 = inhibitors of human CAL PDZ peptide binding; 300,000 compounds, 0.92% hits; purified CAL PDZ, TMR-peptide fluorescence polarization, 1 h; Q9HD26; inhibition, % at 24.9 µM;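 active = mean inhibition of at least 30% with at least half of replicates also reaching 30%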;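 also: 0% = DMSO neutral control and 100% = excess unlabeled competitor peptide PRC23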
# CAL PDZ FP-2 = blocks peptide binding to human CAL PDZ domain; Q9HD26; purified CAL PDZ, TMR-peptide fluorescence polarization, 1 h; inhibition, % at 20 µM; 330,000 compounds, 0.02% hits;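 active = highest replicate inhibition of at least 40%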;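 also: plate controls were DMSO neutral control wells for no effect and unlabeled competitor peptide control wells for full effect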
#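 Read-out basis: mP drop reported as inhibition | Assay system: Tagged CAL PDZ protein CerCALP, purified | Benchmarks: Unlabelled peptide for full inhibition, DMSO wells as neutral | Schedule: 1 h incubation at room temperature before polarization reading | Buffer or medium: Sodium phosphate/NaCl buffer pH 7.4 with TCEP, IgG, Thesit | Doses: Single point, 20 µM | Measured by: Fluorescence polarization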
# ARNT-TACC3 inh = ARNT/TACC3 interaction disruption; Q9Y6A5; AlphaScreen His-ARNT PAS-B/GST-TACC3 binding, luminescence; TACC3 fragment carries E629A point mutation; inhibition, % at 9.99 µM; 390,000 compounds, 0.66% hits; AID 623870;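 active = mean inhibition of replicates at least 50% and at least half of replicates each reaching 50%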;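 also: 0% = complete ARNT plus TACC3 wells and 100% = ARNT alone without TACC3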
# An asterisk follows results filed as active; x = no result shown; + = active, no number.
SMILES,CAL PDZ FP-1,CAL PDZ FP-2,ARNT-TACC3 inh
O=C1NCC2=C1C(c1ccccc1)Nc1ccccc1N2 (stereo not drawn),-7,-6,+
C[C@H]1CN([C@@H](C)CO)C(=O)Cc2cc(NC(=O)Nc3ccccc3)ccc2O[C@@H]1CN(C)C(=O)Nc1ccc(F)cc1,x,x,-6
O=C(N=Nc1c(O)[nH]c2ccc([N+](=O)[O-])cc12)c1ccccc1Cl,10,1,-5
C[C@@H]1CN([C@H](C)CO)C(=O)c2cc(NC(=O)Nc3cccc4ccccc34)ccc2O[C@H]1CN(C)S(=O)(=O)c1ccc(Cl)cc1,x,x,-3
O=S(=O)(Cc1ccccc1)N=Nc1c(O)[nH]c2ccc(Br)cc12,82*,0,3
C/C(CC(=O)NC1CCCCC1)=N\NC(=O)c1ccccn1,2,0,13
Cc1ccc(S(=O)(=O)Nc2ccc3c(c2)CC(=O)N([C@H](C)CO)C[C@@H](C)[C@@H](CN(C)S(=O)(=O)c2cccs2)O3)cc1,x,x,-5
CN(C)CC(=O)Nc1ccc2c(c1)[C@H]1C[C@@H](CC(=O)N(C)C)O[C@H](CO)[C@H]1O2,x,x,-6
Cc1c(C(=O)N/N=C/c2ccncc2)no[n+]1[O-],x,-1,69*
COc1ccc(-c2nc(N)n(C(=O)c3ccco3)n2)cc1,77*,x,-4
C[C@@H]1CN([C@H](C)CO)C(=O)c2cccc(N(C)C)c2O[C@H]1CN(C)Cc1ccc(C(=O)O)cc1,x,x,2
C[C@H](CO)N1C[C@H](C)[C@@H](CN(C)CC2CCOCC2)Oc2ncc(C#C[C@@H](C)O)cc2C1=O,x,x,14
Cc1ccc(S(=O)(=O)Nc2ccccc2C(=O)Nc2nc(-c3ccc(F)cc3)cs2)cc1,-3,-1,-13
Cc1ccc(S(=O)(=O)NCC[C@@H]2CC[C@@H](NC(=O)Nc3ccccc3F)[C@H](CO)O2)cc1,x,x,-11
OC[C@@H]1[C@H](c2ccc(/C=C/c3ccccc3)cc2)[C@H]2CN(CCC(F)(F)F)CCCCN12,x,x,38
C[C@@H]1CCCCO[C@H](CN(C)C(=O)NC2CCCCC2)[C@@H](C)CN([C@H](C)CO)C(=O)c2cc(NC(=O)NC3CCCCC3)ccc2O1,x,x,-9
CCOc1ccc(NC(=O)CCN2CCN(S(=O)(=O)c3ccc(F)cc3)CC2)cc1,74*,0,-2
C[C@H]1c2cccc(O)c2C(O)=C2C(=O)C3(O)C(O)=C(C(N)=O)C(=O)[C@@H](N(C)C)[C@@H]3[C@@H](O)[C@@H]21 (stereo partly drawn),-1,1,26
O=C(Cn1cc(COc2ccc3ccc(=O)oc3c2)nn1)c1ccc(O)cc1,30*,-1,-3
Oc1c(C(Nc2cccc(C(F)(F)F)c2)c2cccnc2)ccc2cccnc12 (stereo not drawn),-1,-3,21
C[C@H]1CCCCO[C@H](CN(C)Cc2ccc3c(c2)OCO3)[C@@H](C)CN([C@@H](C)CO)C(=O)c2cc(NC(=O)Nc3ccc(C(F)(F)F)cc3)ccc2O1,x,x,57*
C/C=C/c1ccc2c(c1)O[C@@H](CN(C)Cc1ccc(F)cc1)[C@H](C)CN([C@@H](C)CO)S2(=O)=O,x,x,10
C[C@H](CO)N1C[C@H](C)[C@H](CN(C)S(=O)(=O)c2ccc(Cl)cc2)Oc2c(NC(=O)c3ccc(-c4nccs4)cc3)cccc2C1=O,x,x,0
C[C@H](CO)N1C[C@H](C)[C@H](CN(C)Cc2ccc(C(F)(F)F)cc2)Oc2ccc(NS(=O)(=O)c3cn(C)cn3)cc2C1=O,x,x,-8
Cc1noc(C)c1NC(=O)Nc1ccc2c(c1)C(=O)N([C@@H](C)CO)C[C@@H](C)[C@@H](CN(C)Cc1ccc(C(=O)O)cc1)OCCCC[C@H](C)O2,x,x,-5
SMILES,CAL PDZ FP-1,CAL PDZ FP-2,ARNT-TACC3 inh
C/C(CC(=O)Nc1ccc2c(c1)OCCO2)=N\NC(=O)COc1ccc(Cl)c(C)c1,47*,-2,1
c1ccc(-c2csc(Nc3cccnc3)n2)nc1,x,0,45*
CC(C)NC(=O)N1[C@@H]2c3ccc(-c4ccccc4F)c(=O)n3C[C@@H]2[C@@H](CO)[C@@H]1C(=O)NC1CCC1,x,x,0
O=C(NCCN1CCOCC1)c1ccc2ccccc2c1,-3,0,x
CC(C)NC(=O)NC[C@H]1[C@H](c2ccccc2)[C@H](CO)N1C(=O)c1ccccc1,x,x,-8
CCCNC(=O)[C@@H]1[C@@H](CO)[C@@H]2Cn3c(ccc(/C=C/c4ccccc4)c3=O)[C@H]1N2C(C)=O,x,x,-2
Cc1noc(C)c1S(=O)(=O)Nc1ccc2c(c1)C(=O)N([C@@H](C)CO)C[C@H](C)[C@H](CN(C)C(=O)c1ccccc1)OCCCC[C@@H](C)O2,x,x,1
O=C(C[C@@H]1CC[C@H](NC(=O)Cc2cccnc2)[C@H](CO)O1)NCc1ccc2c(c1)OCO2,x,x,-7
COCc1c(C(=O)N/N=C\c2ccccn2)nnn1-c1nonc1N,3,0,74*
COc1cc(/C=N/NC(=O)Cc2ccc(Br)cc2)cc(OC)c1O,-9,-1,-16
c1ccc(Nc2nnc(-c3cccnc3)s2)cc1,-1,0,5
COc1ccc(NC(=O)N(C)C[C@@H]2Oc3ccc(NC(=O)C4CCCCC4)cc3C(=O)N([C@@H](C)CO)C[C@@H]2C)cc1,x,x,-1
CCC(=O)Nc1ccc2c(c1)C(=O)N(C)[C@H]1CC[C@H](CC(=O)N3CCc4ccccc4C3)O[C@H]1CO2,x,x,-5
COc1ccccc1C#Cc1ccc2c(c1)[C@H]1[C@H](CCN1S(=O)(=O)c1ccc(C)cc1)[C@H](CO)N2,x,x,24
N#Cc1ccc(COC(=O)c2cnc(Cl)c(Cl)c2)cc1,48*,-1,1
CC(=O)c1ccc(OCC(=O)N(CCC2=CCCCC2)c2c(N)n(Cc3ccccc3)c(=O)[nH]c2=O)cc1,24,-1,2
Cc1cccc(N2NC(=O)/C(=C/c3ccc(-c4ccc(Cl)c(C(=O)O)c4)o3)C2=O)c1,97*,0,-6
Oc1c(N=Nc2ccccn2)ccc2ccccc12,-2,0,64*
CO[C@@H]1CC[C@H]2CCN(C)C(=O)C[C@@H](c3ccccc3)CN(C)C(=O)c3cc(C#N)ccc3OC[C@H]1O2,x,x,-5
Cc1cccc(NC(=O)Nc2ccc(Cl)cc2)n1,40*,-1,-15
CC1(C)C(=S)N(Cc2ccccc2)c2ccccc21,44*,0,-9
O=C(N/N=C\c1ccccn1)c1ccccc1O,-3,-3,59*
C[C@@H]1CN([C@@H](C)CO)C(=O)c2cc(NC(=O)CCN3CCOCC3)ccc2O[C@H]1CN(C)C(=O)Nc1ccc2c(c1)OCO2,x,x,-8
C[C@H]1CN([C@@H](C)CO)C(=O)c2cccc(NC(=O)Nc3ccc(C(F)(F)F)cc3)c2O[C@H]1CN(C)S(=O)(=O)c1ccc(F)cc1,x,x,3
Cc1ccc(C)c(SCC(=O)Nc2cccc(S(=O)(=O)N3CCOCC3)c2)c1,-2,-1,-12
SMILES,CAL PDZ FP-1,CAL PDZ FP-2,ARNT-TACC3 inh
Cn1c(=O)c2[nH]c(CCc3ccncc3)nc2n(C)c1=O,54*,-1,-2
CC1CCCCC12NC(=O)N(CC(=O)OCc1cccc(F)c1)C2=O (stereo not drawn),56*,0,-29
Cc1nc2ncccn2c1-c1csc(NCc2ccco2)n1,0,1,-1
CCN(CC)C(=O)[C@H]1CC(CC(=O)NCc2ccc(OC)c(OC)c2)C(=O)N2CCc3c([nH]c4ccccc34)[C@]12C (stereo partly drawn),-4,0,1
COCC(=O)Nc1ccc2c(c1)[C@@H]1C[C@@H](CC(=O)NCc3cccnc3)O[C@@H](CO)[C@@H]1O2,x,x,2
Cc1ccc(S(=O)(=O)N[C@H]2CC[C@H](CCn3cc(-c4cccnc4)nn3)O[C@H]2CO)cc1,x,x,-1
Cc1csc(=O)n1CCC(=O)OC(C)C(=O)Nc1ccc(N2CCOCC2)cc1 (stereo not drawn),6,0,0
CN1CCN(CC(=O)Nc2ccccc2[N+](=O)[O-])CC1,-3,-1,-2
CCOc1ccc(NS(=O)(=O)c2ccc(NC(=O)c3ccccn3)cc2)cc1,x,-1,21
